Reference: ChEMBL document CHEMBL1221390, “Withaferin A, a cytotoxic steroid from Vassobia breviflora, induces apoptosis in human head and neck squamous cell carcinoma” (J Nat Prod, 2010)
The source made the active and inactive calls. The rule behind the calls is not given here.

Experiments:
[1] = biological target: RAC-alpha serine/threonine-protein kinase (Homo sapiens) (UniProt P31749); assay: Inhibition of Akt phosphorylation in human JHU011 cells after 24 hrs by Western blot analysis; assay type: cell-based
Outline: (§1)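 Increasing concentrations for 24 h. NP-40 lysates (with NaF and orthovanadate) cleared at 14,000 × g, equal protein separated by SDS-PAGE and blotted. Probed for phospho-Akt (Ser473), total Akt, phospho-ERK1/2 and total ERK; β-actin loading control. Primary antibody overnight at 4 °C, HRP secondary 1 h.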

[2] = biological target: T1, Mitogen-activated protein kinase; ERK1/ERK2 (Homo sapiens) (UniProt P27361+P28482); assay: Inhibition of ERK1/2 phosphorylation in human MDA1986 cells assessed as effect on total protein level at 0.1 to 5 uM after 24 hrs by Western blot analysis; assay type: cell-based; outline: as §1
[3] = Cytotoxicity against human JHU011 cells after 72 hrs by MTS assay; assay type: functional, cell-based; conditions: JHU011, 72 h
Outline: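 Seeded at 2×10³ cells/well, left 24 h, then exposed to serial dilutions in medium (from DMSO stock; vehicle controls <0.1% DMSO v/v) for 72 h. MTS added, 3 h at 37 °C, 5% CO₂, absorbance 490 nm. Viability expressed relative to medium-only control; IC50 read from viability–concentration curves. Triplicate; cisplatin positive control.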

[4] = tested on: JHU011; assay: Induction of apoptosis in human JHU011 cells assessed as induction of PRAP cleavage after 24 hrs by Western blot analysis; assay type: functional, cell-based
Outline: (§2)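 Cells exposed to increasing concentrations for 24 h, lysed in NP-40/Tris pH 7.5 buffer with protease inhibitors, NaF and orthovanadate. Equal protein run on SDS-PAGE, transferred to nitrocellulose. Probed overnight at 4 °C for uncleaved caspase 3 (pro-form) and uncleaved/cleaved PARP; HRP secondary 1 h at room temperature.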

[5] = biological target: T1, Mitogen-activated protein kinase; ERK1/ERK2 (Homo sapiens); assay: Inhibition of ERK1/2 phosphorylation in human UM-SCC2 cells at 0.1 to 5 uM after 24 hrs by Western blot analysis; assay type: cell-based; outline: as §1
[6] = species on record: Homo sapiens; assay: Induction of apoptosis in human MDA1986 cells assessed as increase in late apoptotic cells at 5 uM after 24 hrs by FITC-conjugated annexin V and propidium iodide staining-based flow cytometry; assay type: functional, cell-based
Outline: (§3)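 Cells given 5.0 μM for 24 h, harvested, and co-stained at 1×10⁶ cells/mL with annexin V-FITC and PI. Annexin binding buffer added before flow cytometry. Annexin V only scored as early apoptosis, annexin V+PI as late apoptosis, PI only as necrosis. Triplicate; t-test.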

[7] = Induction of cell cycle arrest in human MDA1986 cells assessed as accumulation at subG0 phase at 3 uM after 24 hrs by flow cytometry; assay type: functional
Outline: (§4)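 Treated 24 h with 3.0 μM or DMSO vehicle. Cells trypsinized; 1×10⁶ washed in 0.9% NaCl and fixed 30 min at room temperature in cold 70% ethanol/0.9% NaCl. Stained with PI (50 μg/mL in PBS) 30 min, then DNase-free RNase (1 mg/mL) 30 min. Phase distribution (sub-G0, G0/G1, S, G2/M) by flow cytometry.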

[8] = biological target: RAC-alpha serine/threonine-protein kinase (Homo sapiens) (UniProt P31749); assay: Inhibition of Akt in human JHU011 cells assessed as decrease in total protein level at 0.1 to 5 uM after 24 hrs by Western blot analysis; assay type: cell-based; outline: as §1
[9] = biological target: T1, Mitogen-activated protein kinase; ERK1/ERK2 (Homo sapiens); assay: Inhibition of ERK1/2 phosphorylation in human MDA1986 cells at 0.1 to 5 uM after 24 hrs by Western blot analysis; assay type: cell-based; outline: as §1
[10] = species on record: Homo sapiens; assay: Induction of apoptosis in human MDA1986 cells assessed as induction of PRAP cleavage at 1 to 6 uM after 24 hrs by Western blot analysis; assay type: functional, cell-based; outline: as §2
[11] = tested on: JHU011; assay: Induction of apoptosis in human JHU011 cells assessed as increase in non-viable necrotic cells at 5 uM after 24 hrs by FITC-conjugated annexin V and propidium iodide staining-based flow cytometry; assay type: functional, cell-based; outline: as §3
[12] = species on record: Homo sapiens; assay: Induction of apoptosis in human MDA1986 cells assessed as decrease in procaspase-3 level at 1 to 6 uM after 24 hrs by Western blot analysis; assay type: functional, cell-based; outline: as §2
[13] = tested on: JHU011; assay: Induction of apoptosis in human JHU011 cells assessed as mild increase in late apoptotic cells at 5 uM after 24 hrs by FITC-conjugated annexin V and propidium iodide staining-based flow cytometry; assay type: functional, cell-based; outline: as §3
[14] = Induction of cell cycle arrest in human JMAR cells assessed as accumulation at G2/M phase at 3 uM after 24 hrs by flow cytometry; assay type: functional; outline: as §4
[15] = biological target: T1, Mitogen-activated protein kinase; ERK1/ERK2 (Homo sapiens); assay: Inhibition of ERK1/2 phosphorylation in human JMAR cells assessed as effect on total protein level at 0.1 to 5 uM after 24 hrs by Western blot analysis; assay type: cell-based; outline: as §1
[16] = tested on: MDA1986; assay: Induction of apoptosis in human MDA1986 cells assessed as increase in non-viable necrotic cells at 5 uM after 24 hrs by FITC-conjugated annexin V and propidium iodide staining-based flow cytometry; assay type: functional, cell-based; outline: as §3
[17] = biological target: T1, Mitogen-activated protein kinase; ERK1/ERK2 (Homo sapiens); assay: Inhibition of ERK1/2 phosphorylation in human JHU011 cells assessed as effect on total protein level at 0.1 to 5 uM after 24 hrs by Western blot analysis; assay type: cell-based; outline: as §1
[18] = tested on: JMAR; assay: Induction of apoptosis in human JMAR cells assessed as decrease in procaspase-3 level at 1 to 6 uM after 24 hrs by Western blot analysis; assay type: functional, cell-based; outline: as §2
[19] = biological target: RAC-alpha serine/threonine-protein kinase (Homo sapiens) (UniProt P31749); assay: Inhibition of Akt phosphorylation in human JMAR cells after 24 hrs by Western blot analysis; assay type: cell-based; outline: as §1
[20] = tested on: JMAR; assay: Induction of apoptosis in human JMAR cells assessed as increase in late apoptotic cells at 5 uM after 24 hrs by FITC-conjugated annexin V and propidium iodide staining-based flow cytometry; assay type: functional, cell-based; outline: as §3
[21] = biological target: T1, Mitogen-activated protein kinase; ERK1/ERK2 (Homo sapiens); assay: Inhibition of ERK1/2 phosphorylation in human JMAR cells at 0.1 to 5 uM after 24 hrs by Western blot analysis; assay type: cell-based; outline: as §1
[22] = tested on: UM-SCC2; assay: Induction of apoptosis in human UM-SCC2 cells assessed as increase in late apoptotic cells at 5 uM after 24 hrs by FITC-conjugated annexin V and propidium iodide staining-based flow cytometry; assay type: functional, cell-based; outline: as §3
[23] = biological target: RAC-alpha serine/threonine-protein kinase (Homo sapiens) (UniProt P31749); assay: Inhibition of Akt in human JMAR cells assessed as decrease in total protein level at 0.1 to 5 uM after 24 hrs by Western blot analysis; assay type: cell-based; outline: as §1

T1 sequence (P27361 whole entry, looked up): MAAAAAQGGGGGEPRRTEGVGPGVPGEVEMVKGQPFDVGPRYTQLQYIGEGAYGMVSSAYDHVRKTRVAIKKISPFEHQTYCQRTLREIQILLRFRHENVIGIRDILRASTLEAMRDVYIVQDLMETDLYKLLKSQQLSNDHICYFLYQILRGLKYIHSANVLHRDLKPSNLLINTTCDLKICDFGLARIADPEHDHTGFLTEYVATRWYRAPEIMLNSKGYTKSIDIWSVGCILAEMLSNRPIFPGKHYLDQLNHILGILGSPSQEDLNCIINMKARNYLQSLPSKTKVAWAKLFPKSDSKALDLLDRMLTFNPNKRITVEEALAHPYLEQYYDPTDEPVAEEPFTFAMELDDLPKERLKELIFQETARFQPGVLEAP
T1 sequence (P28482 whole entry, looked up): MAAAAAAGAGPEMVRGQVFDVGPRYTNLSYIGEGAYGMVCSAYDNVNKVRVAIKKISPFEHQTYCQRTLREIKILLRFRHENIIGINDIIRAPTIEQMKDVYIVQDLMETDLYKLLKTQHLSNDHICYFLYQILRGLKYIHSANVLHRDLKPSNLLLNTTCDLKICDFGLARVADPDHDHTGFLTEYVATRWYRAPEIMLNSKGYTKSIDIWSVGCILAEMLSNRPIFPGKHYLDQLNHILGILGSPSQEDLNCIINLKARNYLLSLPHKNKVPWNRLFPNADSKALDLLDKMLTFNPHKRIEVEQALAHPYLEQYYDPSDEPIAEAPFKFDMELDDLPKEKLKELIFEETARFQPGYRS
Sequence of RAC-alpha serine/threonine-protein kinase (Homo sapiens) (P31749 whole entry): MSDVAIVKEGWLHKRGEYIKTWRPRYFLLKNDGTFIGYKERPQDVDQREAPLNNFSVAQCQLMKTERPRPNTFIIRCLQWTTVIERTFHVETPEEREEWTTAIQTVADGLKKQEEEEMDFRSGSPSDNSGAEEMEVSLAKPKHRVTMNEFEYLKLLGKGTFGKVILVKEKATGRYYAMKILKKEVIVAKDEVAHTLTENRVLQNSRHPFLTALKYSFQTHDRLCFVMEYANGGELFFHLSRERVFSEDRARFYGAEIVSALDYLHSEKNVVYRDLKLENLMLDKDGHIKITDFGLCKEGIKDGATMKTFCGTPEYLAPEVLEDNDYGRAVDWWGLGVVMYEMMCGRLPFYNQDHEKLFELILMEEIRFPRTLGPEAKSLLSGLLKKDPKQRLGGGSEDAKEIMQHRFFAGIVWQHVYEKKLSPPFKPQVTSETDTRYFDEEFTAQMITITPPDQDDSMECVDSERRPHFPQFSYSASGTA

inhibition [1]: Dose-dependent effect
inhibition [2]: inactive
inhibition [5]: Active
inhibition [8]: Active
inhibition [9]: inactive
inhibition [15]: inactive
inhibition [17]: inactive
inhibition [19]: Dose-dependent effect
inhibition [21]: inactive
inhibition [23]: Active
Compound: CC1=C(CO)C(=O)O[C@@H]([C@@H](C)[C@H]2CC[C@H]3[C@@H]4C[C@H]5O[C@]56[C@@H](O)C=CC(=O)[C@]6(C)[C@H]4CC[C@]23C)C1 [WITHAFERIN A]
IC50 [3]: 2200 nM
Activity [4]: Dose-dependent effect
Activity [6]: inactive
Activity [7]: 8%
Activity [10]: Active
Activity [11]: inactive
Activity [12]: Active
Activity [13]: Active
Activity [14]: 42%
Activity [16]: inactive
Activity [18]: Active
Activity [20]: Active
Activity [22]: Active
